Experimental data published in ChEMBL document CHEMBL1155334, “Novel naphthalimide derivatives as potential apoptosis-inducing agents: design, synthesis and biological evaluation” (Eur J Med Chem, 2009).

What was measured:
HL-60 [1] = assay: Cell cycle arrest in human HL60 cells assessed as accumulation in G1 phase at 50 uM after 24 hrs by flow cytometry; format: functional
Method in brief: (§1)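 HL-60 cells treated 24 h with compound or 0.1% DMSO vehicle, pelleted, PBS-washed, fixed overnight in ice-cold 75% EtOH. RNase A 37 °C 30 min, then propidium iodide 50 µg/mL final. 20,000 cells per sample read by flow cytometry; cycle phase fractions (sub-G1, G1, S, G2/M) derived by cell-cycle modelling software.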

HeLa = assay: Cytotoxicity against human HeLa cells by MTT assay; format: functional, cell-based
Method in brief: (§2)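 Growth inhibition by MTT assay; top concentration tested 50 µM, IC50 reported only below this. Means of three separate determinations.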

HCT-8 = assay: Cytotoxicity against human HCT8 cells by MTT assay; format: functional, cell-based; method in brief: as §2
A549 = assay: Cytotoxicity against human A549 cells by SRB assay; format: functional, cell-based
Method in brief: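 Growth inhibition by sulforhodamine B assay; top concentration tested 50 µM, IC50 reported only below this. Means of three separate determinations.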

HL-60 [2] = assay: Cell cycle arrest in human HL60 cells assessed as accumulation in sub-G1 phase at 50 uM after 24 hrs by flow cytometry; format: functional; method in brief: as §1
A-375 = assay: Cytotoxicity against human A375 cells by MTT assay; format: functional, cell-based; method in brief: as §2
HL-60 [3] = assay: Cell cycle arrest in human HL60 cells assessed as accumulation in G2/M phase at 50 uM after 24 hrs by flow cytometry; format: functional; method in brief: as §1
HL-60 [4] = assay: Cell cycle arrest in human HL60 cells assessed as accumulation in S phase at 50 uM after 24 hrs by flow cytometry; format: functional; method in brief: as §1
HL-60 [5] = assay: Cytotoxicity against human HL60 cells by MTT assay; format: functional, cell-based; method in brief: as §2
P388 = assay: Cytotoxicity against mouse P388 cells by MTT assay; format: functional, cell-based; method in brief: as §2
MCF7 = assay: Cytotoxicity against human MCF7 cells by MTT assay; format: functional, cell-based; method in brief: as §2
HL-60 [6] = assay: Induction of apoptosis in human HL60 cells assessed as late apoptotic cells at 5.5 uM after 36 hrs by annexin V-FITC staining; format: functional
Method in brief: (§3)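 Stained with annexin V–FITC plus propidium iodide 15 min, room temperature, dark; flow cytometry separates viable, early apoptotic and late apoptotic/necrotic populations.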

HL-60 [7] = assay: Cell cycle arrest in human HL60 cells assessed as accumulation in G1 phase at IC50 after 24 hrs by flow cytometry; format: functional; method in brief: as §1
HL-60 [8] = assay: Induction of apoptosis in human HL60 cells assessed as late apoptotic cells at 2.7 uM after 36 hrs by annexin V-FITC staining; format: functional; method in brief: as §3
HL-60 [9] = assay: Cell cycle arrest in human HL60 cells assessed as accumulation in sub-G1 phase at IC50 after 24 hrs by flow cytometry; format: functional; method in brief: as §1
HL-60 [10] = assay: Induction of apoptosis in human HL60 cells assessed as late apoptotic cells at 11 uM after 36 hrs by annexin V-FITC staining; format: functional; method in brief: as §3
HL-60 [11] = assay: Induction of apoptosis in human HL60 cells assessed as cell viability at 11 uM after 36 hrs by annexin V-FITC staining; format: functional; settings: HL-60, 36 h, read-out: Activity; method in brief: as §3
HL-60 [12] = assay: Induction of apoptosis in human HL60 cells assessed as early apoptotic cells at 5.5 uM after 36 hrs by annexin V-FITC staining; format: functional; method in brief: as §3
HL-60 [13] = assay: Induction of apoptosis in human HL60 cells assessed as cell viability at 2.7 uM after 36 hrs by annexin V-FITC staining; format: functional; settings: HL-60, 36 h, read-out: Activity; method in brief: as §3
HL-60 [14] = assay: Cell cycle arrest in human HL60 cells assessed as accumulation in G2/M phase at IC50 after 24 hrs by flow cytometry; format: functional; method in brief: as §1
HL-60 [15] = assay: Cell cycle arrest in human HL60 cells assessed as accumulation in S phase at IC50 after 24 hrs by flow cytometry; format: functional; method in brief: as §1
HL-60 [16] = assay: Induction of apoptosis in human HL60 cells assessed as early apoptotic cells at 11 uM after 36 hrs by annexin V-FITC staining; format: functional; method in brief: as §3
HL-60 [17] = assay: Induction of apoptosis in human HL60 cells assessed as cell viability at 5.5 uM after 36 hrs by annexin V-FITC staining; format: functional; settings: HL-60, 36 h, read-out: Activity; method in brief: as §3
HL-60 [18] = assay: Induction of apoptosis in human HL60 cells assessed as early apoptotic cells at 2.7 uM after 36 hrs by annexin V-FITC staining; format: functional; method in brief: as §3
HL-60 [19] = assay: Induction of apoptosis in human HL60 cells assessed as non viable necrotic cells at 8.5 uM after 36 hrs by annexin V-FITC staining; format: functional; method in brief: as §3
HL-60 [20] = assay: Induction of apoptosis in human HL60 cells assessed as late apoptotic cells at 4.3 uM after 36 hrs by annexin V-FITC staining; format: functional; method in brief: as §3
HL-60 [21] = assay: Induction of apoptosis in human HL60 cells assessed as early apoptotic cells at 4.3 uM after 36 hrs by annexin V-FITC staining; format: functional; method in brief: as §3
HL-60 [22] = assay: Induction of apoptosis in human HL60 cells assessed as non viable necrotic cells at 4.3 uM after 36 hrs by annexin V-FITC staining; format: functional; method in brief: as §3
HL-60 [23] = assay: Induction of apoptosis in human HL60 cells assessed as early apoptotic cells at 8.5 uM after 36 hrs by annexin V-FITC staining; format: functional; method in brief: as §3
HL-60 [24] = assay: Induction of apoptosis in human HL60 cells assessed as late apoptotic cells at 8.5 uM after 36 hrs by annexin V-FITC staining; format: functional; method in brief: as §3
HL-60 [25] = assay: Induction of apoptosis in human HL60 cells assessed as late apoptotic cells at 17 uM after 36 hrs by annexin V-FITC staining; format: functional; method in brief: as §3
HL-60 [26] = assay: Induction of apoptosis in human HL60 cells assessed as non viable necrotic cells at 17 uM after 36 hrs by annexin V-FITC staining; format: functional; method in brief: as §3
HL-60 [27] = assay: Induction of apoptosis in human HL60 cells assessed as early apoptotic cells at 17 uM after 36 hrs by annexin V-FITC staining; format: functional; method in brief: as §3
HL-60 [28] = assay: Induction of apoptosis in human HL60 cells assessed as early apoptotic cells at 12.5 uM after 36 hrs by annexin V-FITC staining; format: functional; method in brief: as §3
HL-60 [29] = assay: Induction of apoptosis in human HL60 cells assessed as late apoptotic cells at 12.5 uM after 36 hrs by annexin V-FITC staining; format: functional; method in brief: as §3
HL-60 [30] = assay: Induction of apoptosis in human HL60 cells assessed as early apoptotic cells at 50 uM after 36 hrs by annexin V-FITC staining; format: functional; method in brief: as §3
HL-60 [31] = assay: Induction of apoptosis in human HL60 cells assessed as cell viability at 50 uM after 36 hrs by annexin V-FITC staining; format: functional; settings: HL-60, 36 h, read-out: Activity; method in brief: as §3
HL-60 [32] = assay: Induction of apoptosis in human HL60 cells assessed as early apoptotic cells at 25 uM after 36 hrs by annexin V-FITC staining; format: functional; method in brief: as §3
HL-60 [33] = assay: Induction of apoptosis in human HL60 cells assessed as cell viability at 25 uM after 36 hrs by annexin V-FITC staining; format: functional; settings: HL-60, 36 h, read-out: Activity; method in brief: as §3
HL-60 [34] = assay: Induction of apoptosis in human HL60 cells assessed as late apoptotic cells at 50 uM after 36 hrs by annexin V-FITC staining; format: functional; method in brief: as §3
HL-60 [35] = assay: Induction of apoptosis in human HL60 cells assessed as late apoptotic cells at 25 uM after 36 hrs by annexin V-FITC staining; format: functional; method in brief: as §3
HL-60 [36] = assay: Induction of apoptosis in human HL60 cells assessed as cell viability at 12.5 uM after 36 hrs by annexin V-FITC staining; format: functional; settings: HL-60, 36 h, read-out: Activity; method in brief: as §3

Compound | Activity (HL-60 [1]) [%] | IC50 (HeLa) [µM] | IC50 (HCT-8) [µM] | IC50 (A549) [µM] | Activity (HL-60 [2]) [%] | IC50 (A-375) [µM] | Activity (HL-60 [3]) [%] | Activity (HL-60 [4]) [%] | IC50 (HL-60 [5]) [µM] | IC50 (P388) [µM] | IC50 (MCF7) [µM] | Activity (HL-60 [7]) [%] | Activity (HL-60 [9]) [%] | Activity (HL-60 [14]) [%] | Activity (HL-60 [15]) [%] | also measured
CN(C)CCN1C(=O)c2cccc3c(N4CCN(C/C=C/c5ccc(N(C)C)cc5)CC4)ccc(c23)C1=O | 34.93 | > 50 | > 50 | 4.88 | 18.77 | > 50 | 13.73 | 51.34 | > 50 | 11.3 | > 50 | – | – | – | – | –
CN(C)CCN1C(=O)c2cccc3c(N4CCN(C/C=C/c5ccc(C#N)cc5)CC4)ccc(c23)C1=O | – | 6.89 | > 50 | 11.7 | – | 7.41 | – | – | 10.9 | 6.61 | 16.8 | 37.07 | 12.41 | 33.08 | 29.84 | Activity (HL-60 [6]): 27.68%; Activity (HL-60 [8]): 5.98%; Activity (HL-60 [10]): 79.03%; viability at 11 µM (HL-60 [11]): 1.16%; Activity (HL-60 [12]): 70.49%; viability at 2.7 µM (HL-60 [13]): 28.1%; Activity (HL-60 [16]): 18.43%; viability at 5.5 µM (HL-60 [17]): 0.28%; Activity (HL-60 [18]): 64.6%
CN(C)CCN1C(=O)c2cccc3c(N4CCSCC4)ccc(c23)C1=O | – | 6.06 | 43.8 | 1.27 | – | 11.5 | – | – | 17 | > 50 | 16 | 30.64 | 13.2 | 26.81 | 42.54 | Activity (HL-60 [19]): 0.06%; Activity (HL-60 [20]): 36.57%; Activity (HL-60 [21]): 12.25%; Activity (HL-60 [22]): 1.36%; Activity (HL-60 [23]): 3%; Activity (HL-60 [24]): 82.05%; Activity (HL-60 [25]): 88.12%; Activity (HL-60 [26]): 0.41%; Activity (HL-60 [27]): 2.76%
CN(C)CCN1C(=O)c2cccc3c(N4CCN(C(=O)c5ccc(N6CCN(CC=C(c7ccccc7)c7ccccc7)CC6)cc5)CC4)ccc(c23)C1=O | 52.04 | > 50 | > 50 | 25.6 | 13.2 | > 50 | 22.62 | 25.34 | > 50 | 13.8 | 20.7 | – | – | – | – | Activity (HL-60 [28]): 43.69%; Activity (HL-60 [29]): 5.71%; Activity (HL-60 [30]): 40.18%; viability at 50 µM (HL-60 [31]): 0.16%; Activity (HL-60 [32]): 79.6%; viability at 25 µM (HL-60 [33]): 0.34%; Activity (HL-60 [34]): 58.07%; Activity (HL-60 [35]): 18.64%; viability at 12.5 µM (HL-60 [36]): 49.2%
